Reference: paper PMC6626068 (Journal of Advanced Research, 2019)
Read-outs that look alike come from different tables or passages of the source.

Experiments:
Format in all cases: cell-based
HeLa = assay: MTT cytotoxicity assay, HeLa cells; conditions: 72 h; for IC50: read-out: IC50 (μM) HeLa
Summary of the method: (§1)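 Cells were grown in DMEM with 10% FBS and 1% penicillin/streptomycin at 37 °C under 5% CO₂, then seeded at 1 × 10⁴ cells/well. After 24 h they received the test compound at 0, 2.5, 5, 10, 20 and 40 μM for 72 h, with doxorubicin as positive control. MTT (5 mg/mL stock) was added for 4 h, formazan dissolved in DMSO for 10 min, A570 read, and IC50 calculated.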

HepG2 = assay: MTT cytotoxicity assay, HepG2 cells; conditions: read-out: IC50 (μM) HepG2
Summary of the method: as §1

MCF-7 = assay: MTT cytotoxicity assay, MCF-7 cells; conditions: for IC50: read-out: IC50 (μM) MCF-7
Summary of the method: as §1

HCT-116 = assay: MTT cytotoxicity assay, HCT-116 cells; conditions: read-out: IC50 (μM) HCT-116
Summary of the method: as §1

MDA-MB-231 = assay: MTT cytotoxicity assay, MDA-MB-231 cells; conditions: read-out: IC50 (μM) MDA-MB-231
Summary of the method: as §1

HUVEC = assay: MTT cytotoxicity assay, normal cell line HUVEC; conditions: read-out: IC50 (μM) HUVEC, 72 h
HeLa cells = assay: Annexin V/PI double staining flow cytometry, HeLa; conditions: 1 μM, 48 h (positive control)
MCF-7 cells = assay: Annexin V/PI double staining flow cytometry, MCF-7; conditions: MCF-7, 1 μM, 48 h (positive control)
GFP-LC3-HeLa cells = assay: Autophagy detection using GFP-LC3 expression in HeLa cells; conditions: 25 μM, 24 h, observation control
Summary of the method: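 HeLa cells stably expressing GFP-LC3, grown in 24-well plates, were exposed to the test compound for 24 h, either at 10 μM for screening or at 2.5, 5, 10 and 20 μM. Chloroquine phosphate at 25 μM served as the observation control. GFP-LC3 puncta were imaged by fluorescence microscopy, and dots per cell were counted.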

Compound	IC50 (HeLa; Homo sapiens) [µM]	IC50 (HepG2; Homo sapiens, HepG2, 72 h) [µM]	IC50 (MCF-7; Homo sapiens, MCF7, 72 h) [µM]	IC50 (HCT-116; Homo sapiens, HCT-116, 72 h) [µM]	IC50 (MDA-MB-231; Homo sapiens, MDA-MB-231, 72 h) [µM]	IC50 (HUVEC; Homo sapiens, HUVEC) [µM]	also measured
3,9-dihydroxypterocarp-6a-en [Compound 17]							IC50 (HeLa; MTT, means ± SEM (n = 3)): 36.1 ± 7.34 µM; IC50 (HepG2; MTT, 72 h, means ± SEM (n = 3)): 34.2 ± 1.87 µM; IC50 (MCF-7; MTT, 72 h, means ± SEM (n = 3)): 30.3 ± 1.32 µM; IC50 (HCT-116; MTT, 72 h, means ± SEM (n = 3)): 39.7 ± 2.06 µM; IC50 (MDA-MB-231; MTT, 72 h, means ± SEM (n = 3)): 36.8 ± 5.61 µM; IC50 (HUVEC; normal cell line, MTT, compounds at 50 μM, means ± SEM (n = 3)): > 50 µM
COc1cc2c(c(OC)c1OC)-c1ccc(OC)c(=O)cc1[C@@H](NC(C)=O)CC2 [Colchicine, colchicine]							apoptosis rate (early + late apoptotic cells) (HeLa cells): 45.62%; apoptosis rate (early + late apoptotic cells) (MCF-7 cells): 38.01%
COc1cc(OC)c(-c2coc3c(CC=C(C)C)c(OC)c(OC)cc3c2=O)cc1OC [Compound 4, 8-(γ, γ-dimethylallyl)-6,7,2′,4′,5′-pentamethoxyisoflavone]	7.86 ± 1.21	8.74 ± 0.83	18.5 ± 0.51	8.61 ± 0.72	15.8 ± 2.15	> 50	growth inhibition of HeLa cells (primary screening) (HeLa; 50 μM, MTT): most active; growth inhibition of MCF-7 cells (primary screening) (MCF-7; 50 μM, 72 h, MTT): most active
COc1cc(-c2coc3c(CC=C(C)C)c(OC)c(OC)c(O)c3c2=O)c(OC)cc1O [Compound 5, 8-(γ, γ-dimethylallyl)-5,4′-dihydroxy-6,7,2′,5′-tetramethoxyisoflavone]	35.7 ± 3.91	31.6 ± 2.06	35.1 ± 1.44	25.9 ± 0.85	27.6 ± 4.54	> 50	
COc1cccc2c1C(=O)c1c(O)c3c(c(O)c1C2=O)C[C@@](O)(C(=O)CO)C[C@@H]3O[C@H]1C[C@H](N)[C@H](O)[C@H](C)O1 [Doxorubicin, reference compound]	0.03 ± 0.001	0.02 ± 0.002	0.02 ± 0.003	0.03 ± 0.003	0.03 ± 0.002	0.04 ± 0.005	
CCN(CC)CCCC(C)Nc1ccnc2cc(Cl)ccc12 (centres unmarked) [chloroquine phosphate]							GFP-LC3 dots (autophagosomes) (GFP-LC3-HeLa cells): obvious increase in the GFP-LC3 dots
